One block for each compound: values may come before it. Activity calls are given as the source filed them. The rule behind the calls is not given here. Peptide text beside a SMILES is read from it. * marks the point of attachment. AMC = Cc1cc(=O)oc2cc(N*)ccc12; Boc = CC(C)(C)OC(=O)*
Key:
West Nile virus [1] = experiment: Inhibition of West Nile virus EG101 NS2BH/NS3 serine protease after 15 mins using Boc-Gly-Lys-Arg-AMC substrate assessed as increase in apparent Km/apparent Vmax ratio of substrate by Sigma plot
Summary of the method: (§1)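 Steady-state kinetics with purified NS2BH/NS3 protease. Enzyme preincubated 15 min at room temperature with inhibitor at 0, 1.5, 2.5, 5 or 10 µM. Substrate then added at eight concentrations (10–400 µM) for 15 min. AMC or MNA fluorescence converted to rate via a standard curve. Kmapp/Vmaxapp and 1/Vmaxapp plotted against inhibitor concentration; Ki from kinetic fitting; repeated three times.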

[2] = target: Coagulation factor X (Homo sapiens) (UniProt P00742); experiment: Inhibition of protease activity of factor 10a using Boc-Ile-Glu-Gly-Arg-AMC substrate
Summary of the method: (§2)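 Trypsin (67 nM) or factor Xa (25 nM) preincubated 15 min at room temperature with 50 µM inhibitor in 200 mM Tris-HCl pH 9.5, 6 mM NaCl, 30% glycerol. Substrate added at 100 µM for 15 min: Z-Gly-Pro-Arg-pNA for trypsin, read by absorbance at 405 nm; Boc-Ile-Glu-Gly-Arg-AMC for factor Xa, read by fluorescence. Aprotinin as positive control; triplicate.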

West Nile virus [3] = experiment: Antiviral activity against West Nile virus EG101 infected in Vero cells assessed as inhibition of viral replication measured 24 hrs post infection by luciferase reporter gene assay; assay type: functional, organism-based
Summary of the method: (§3)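 Vero cells pretreated 30 min with twofold serial dilutions of inhibitor in MEM with 10% FBS and 1% penicillin-streptomycin. Then infected with WNV reporter virus particles carrying a Renilla luciferase subgenomic replicon (approx. 1 x 10^4 RVPs, MOI 0.5 to 1.0). Lysates assayed for luciferase. EC50 from variable-slope sigmoidal nonlinear regression; triplicate.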

[4] = Selectivity index, ratio of CC50 for African green monkey Vero cells to EC50 for West Nile virus EG101; assay type: toxicity, cell-based; conditions: read-out: Selectivity Index
[5] = Inhibition of Dengue virus 2 New Guinea C NS2BH/NS3 serine protease after 15 mins by spectrofluorometer in presence of Boc-Gly-Arg-Arg-AMC; set-up: species or system dengue virus type 2
Summary of the method: (§4)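 His-tagged NS2BH/NS3 complex expressed in E. coli and purified by Talon affinity and Sephadex G-75. 67 nM protease preincubated 15 min at room temperature with 50 µM inhibitor in 200 mM Tris-HCl pH 9.5, 6 mM NaCl, 30% glycerol. Substrate added at 100 µM final (Boc-GKR-AMC for WNV, Boc-GRR-AMC for DENV2) for 15 min. AMC fluorescence read at ex 390/em 465 nm. Activity expressed as percent of no-inhibitor control; triplicate.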

West Nile virus [6] = experiment: Antiviral activity against West Nile virus EG101 infected in Vero cells assessed as inhibition of viral replication measured 72 hrs post infection by luciferase reporter gene assay; assay type: functional, organism-based; summary of the method: as §3
[7] = (§5) Cytotoxicity against African green monkey Vero cells after 24 hrs by Cell Titer-Glo assay; assay type: cell-based; conditions: chlorocebus sabaeus, Vero cells
Summary of the method: (§6)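 Vero cells seeded at 5,000 cells/well and grown 24 h at 37°C, 5% CO2. Compound added in triplicate in DMEM with 10% FBS and incubated a further 24 h. Viability read by CellTiter-Glo luminescence. Cytotoxicity expressed relative to no-compound wells; CC50 taken from the dose curve; two independent experiments.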

[8] = Inhibition of West Nile virus EG101 NS2BH/NS3 serine protease after 15 mins using Boc-Gly-Lys-Arg-AMC substrate by spectrofluorometry; summary of the method: as §4
West Nile virus [9] = experiment: Inhibition of West Nile virus EG101 NS2BH/NS3 serine protease after 15 mins using Z-Val-Lys-Arg-MNA substrate assessed as increase in apparent Km/apparent Vmax ratio of substrate by Sigma plot; summary of the method: as §1
[10] = Inhibition of protease activity of trypsin using Z-Gly-Pro-Arg-pNA substrate; summary of the method: as §2
West Nile virus [11] = experiment: Antiviral activity against West Nile virus EG101 infected in Vero cells assessed as inhibition of viral replication measured 48 hrs post infection by luciferase reporter gene assay; assay type: functional, organism-based; summary of the method: as §3
Vero = experiment: as §5; assay type: cell-based; conditions: chlorocebus sabaeus, vero, 24 h; summary of the method: as §6

Coagulation factor X (Homo sapiens), sequence (P00742 41-179 limits assumed): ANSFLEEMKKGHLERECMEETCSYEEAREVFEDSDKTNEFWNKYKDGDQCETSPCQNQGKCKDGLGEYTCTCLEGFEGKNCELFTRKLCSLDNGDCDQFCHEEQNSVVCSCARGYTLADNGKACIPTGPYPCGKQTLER
Coagulation factor X (Homo sapiens), sequence (P00742 235-488 limits assumed): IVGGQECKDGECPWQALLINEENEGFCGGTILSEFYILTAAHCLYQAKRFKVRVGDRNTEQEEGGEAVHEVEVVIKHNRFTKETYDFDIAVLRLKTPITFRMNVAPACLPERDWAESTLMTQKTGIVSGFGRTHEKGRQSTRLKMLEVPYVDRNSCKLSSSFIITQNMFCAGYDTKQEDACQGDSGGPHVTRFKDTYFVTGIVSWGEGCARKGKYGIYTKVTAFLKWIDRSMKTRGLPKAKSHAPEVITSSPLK

inhibition (West Nile virus [1]): Active
inhibition [2]: inactive
inhibition (West Nile virus [9]): Active
inhibition [10]: inactive
EC50 (West Nile virus [11]): 1.4 µM
Structure (SMILES): Oc1ccccc1C(Nc1nccs1)c1ccc2cccnc2c1O (configuration not stated)
inhibition (West Nile virus [3]): Active
selectivity ratio [4]: 100
Ki [5]: 30.2 µM
inhibition (West Nile virus [6]): Active
CC50 at 24 h [7]: 140 µM
Ki [8]: 3.4 µM

Structure (SMILES): CCn1c(SCC(=O)c2ccccc2)nc2ccccc2c1=O
Ki [5]: 17 µM
Ki [8]: 37.3 µM

Structure (SMILES): COc1cccc(C(NC(=O)c2ccccc2)c2ccc3cccnc3c2O)c1 (configuration not stated)
Ki [5]: 28.6 µM
Activity (Vero): Toxic
Ki [8]: 3.2 µM

Km (West Nile virus [9]): 737 µM
Structure (SMILES): Cc1cc(=O)oc2cc(NC(=O)[C@H](CCCNC(=N)N)NC(=O)[C@H](CCCCN)NC(=O)CNC(=O)OC(C)(C)C)ccc12 (Boc-Gly-Lys-Arg-{AMC})
